# Laboratory results: ChEMBL document CHEMBL3576866, “Discovery of a Cyclic Boronic Acid β-Lactamase Inhibitor (RPX7009) with Utility vs Class A Serine Carbapenemases” (J Med Chem, 2015)
# pIC50: −log10 of the molar value.
# Columns and labels:
# [1] = target: Beta-lactamase TEM (Enterobacter cloacae) (UniProt Q6W9J1); assay: Inhibition of Enterobacter cloacae ECL1058 TEM-1 assessed as biapenem MIC at 4 ug/ml by broth microdilution method
# Klebsiella pneumoniae [2] = assay: Inhibition of Klebsiella pneumoniae KP1087 CTX-M-15 assessed as biapenem MIC at 4 ug/ml by broth microdilution method
# [3] = target: Beta-lactamase (Enterobacter cloacae) (UniProt G8A3U3); assay: Inhibition of Enterobacter cloacae ECL1003 TEM assessed as cefepime MIC at 4 ug/ml by broth microdilution method
# Klebsiella oxytoca [4] = assay: Inhibition of Klebsiella oxytoca KX1001 OXA-2 assessed as cefepime MIC at 4 ug/ml by broth microdilution method
# Summary of the method: (§1)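 CLSI broth microdilution (M07-A9) against clinical strains expressing serine β-lactamases.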
# [5] = Cmax in rat at 100 mg/kg, iv administered as 0.5 hrs infusion by HPLC-MS method; type: ADME, organism-based; set-up: dose 100 mg/kg, route intravenous; details: in vivo
# Klebsiella pneumoniae [6] = assay: Inhibition of Klebsiella pneumoniae KP1004 SHV-11 assessed as biapenem MIC at 4 ug/ml by broth microdilution method
# Summary of the method: (§2)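 CLSI broth microdilution (M07-A9, 2012) MIC of the carbapenem against clinical serine carbapenemase-producing strain, tested alone and with the inhibitor held at a fixed 4 μg/mL.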
# [7] = target: Carbapenem-hydrolyzing beta-lactamase KPC (Klebsiella oxytoca) (UniProt Q848S6); assay: Inhibition of Klebsiella oxytoca KX1017 KPC-2 assessed as ertapenem MIC at 4 ug/ml by broth microdilution method
# Klebsiella pneumoniae [8] = assay: Inhibition of Klebsiella pneumoniae KP1005 CTX-M-14 assessed as cefepime MIC at 4 ug/ml by broth microdilution method
# Klebsiella pneumoniae [9] = assay: Inhibition of Klebsiella pneumoniae KP1087 KPC-2 assessed as meropenem MIC at 4 ug/ml by broth microdilution method; summary of the method: as §2
# [10] = target: Beta lactamase TEM-1 (Klebsiella pneumoniae) (UniProt Q7B899); assay: Inhibition of Klebsiella pneumoniae KP1083 TEM-1 assessed as biapenem MIC at 4 ug/ml by broth microdilution method; summary of the method: as §2
# [11] = target: Beta-lactamase (Klebsiella pneumoniae) (UniProt Q93LQ9); assay: Inhibition of Klebsiella pneumoniae KP1084 KPC-3 assessed as ertapenem MIC at 4 ug/ml by broth microdilution method; summary of the method: as §2
# Klebsiella oxytoca [12] = assay: Inhibition of Klebsiella oxytoca KX1019 OXA-2 assessed as imipenem MIC at 4 ug/ml by broth microdilution method
# Dipeptidyl peptidase 2 = Dipeptidyl peptidase 2 (Homo sapiens, UniProt Q9UHL4); assay: Inhibition of dipeptidyl peptidase 7 (unknown origin) using H-Lys-Pro-AMC as substrate preincubated for 10 mins followed by substrate addition measured for 30 mins by spectrophotometric analysis
# Summary of the method: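 DPP7 (commercial) in 50 mM Na-acetate, pH 5.8. Preincubated 10 min at 37 °C with inhibitor at several concentrations, then H-Lys-Pro-AMC (listed at 100 μM) added and fluorescence monitored for 30 min. Activity was relative to a no-treatment control; IC50 is the concentration giving half inhibition.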
# Klebsiella pneumoniae [13] = assay: Inhibition of Klebsiella pneumoniae KP1010 SHV-12 assessed as cefepime MIC at 4 ug/ml by broth microdilution method; summary of the method: as §1
# Klebsiella pneumoniae [14] = assay: Inhibition of Klebsiella pneumoniae KP1084 SHV-11 assessed as ertapenem MIC at 4 ug/ml by broth microdilution method; summary of the method: as §2
# [15] = Half life in rat at 300 mg/kg, iv administered as 0.5 hrs infusion by HPLC-MS method; type: ADME, organism-based; details: in vivo
# Klebsiella pneumoniae [16] = assay: Inhibition of Klebsiella pneumoniae KP1087 SHV-11 assessed as ertapenem MIC at 4 ug/ml by broth microdilution method; summary of the method: as §2
# Klebsiella pneumoniae [17] = assay: Inhibition of Klebsiella pneumoniae KP1008 KPC-2 assessed as biapenem MIC at 4 ug/ml by broth microdilution method; summary of the method: as §2
# Klebsiella pneumoniae [18] = assay: Inhibition of Klebsiella pneumoniae KP1088 SHV-11 assessed as ertapenem MIC at 4 ug/ml by broth microdilution method
# Summary of the method: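 CLSI broth microdilution (M07-A9, 2012) against the clinical K. pneumoniae isolate. Carbapenem MICs were read alone and with 9f held at a fixed 4 μg/mL.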
# [19] = target: Beta lactamase TEM-1 (Klebsiella pneumoniae) (UniProt Q7B899); assay: Inhibition of Klebsiella pneumoniae KP1087 TEM-1 assessed as meropenem MIC at 4 ug/ml by broth microdilution method; summary of the method: as §2
# Klebsiella pneumoniae [20] = assay: Inhibition of Klebsiella pneumoniae KP1087 SHV-11 assessed as meropenem MIC at 4 ug/ml by broth microdilution method; summary of the method: as §2
# [21] = target: Class A carbapenemase KPC-2 (Escherichia coli) (UniProt A8DS27); assay: Inhibition of Escherichia coli EC1007 KPC-3 assessed as imipenem MIC at 4 ug/ml by broth microdilution method
# [22] = Inhibition of chymotrypsin (unknown origin) using Suc-AAPF-AMC as substrate preincubated for 10 mins followed by substrate addition measured for 30 mins by spectrophotometric analysis; set-up: species or system Homo sapiens
# Summary of the method: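 Chymotrypsin, from a commercial source, in 20 mM Tris-HCl, pH 8, 150 mM NaCl, 2.5 mM CaCl2. Incubated 10 min at 37 °C with varied inhibitor concentrations. Suc-AAPF-AMC (listed at 10 μM) was added and the reaction read for 30 min. Rates were relative to untreated; IC50 is the concentration giving 50% inhibition.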
# Klebsiella pneumoniae [23] = assay: Inhibition of Klebsiella pneumoniae KP1084 SHV-11 assessed as biapenem MIC at 4 ug/ml by broth microdilution method
# Klebsiella pneumoniae [24] = assay: Inhibition of Klebsiella pneumoniae KP1084 SHV-11 assessed as imipenem MIC at 4 ug/ml by broth microdilution method
# Klebsiella oxytoca [25] = assay: Inhibition of Klebsiella oxytoca KX1017 OXA-2 assessed as biapenem MIC at 4 ug/ml by broth microdilution method
# Klebsiella pneumoniae [26] = assay: Inhibition of Klebsiella pneumoniae KP1087 KPC-2 assessed as imipenem MIC at 4 ug/ml by broth microdilution method
# Summary of the method: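 CLSI broth microdilution (M07-A9) against clinical K. pneumoniae strain KP1087 (KPC-2, CTX-M-15, SHV-11, TEM-1); carbapenem MIC (μg/mL) read with the inhibitor held at a fixed 4 μg/mL, alongside carbapenem alone.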
# Klebsiella pneumoniae [27] = assay: Inhibition of Klebsiella pneumoniae KP1082 KPC-2 assessed as ertapenem MIC at 4 ug/ml by broth microdilution method; summary of the method: as §2
# Enterobacter cloacae = assay: Inhibition of Enterobacter cloacae ECL1058 SHV-11 assessed as ertapenem MIC at 4 ug/ml by broth microdilution method
# [28] = Clearance in rat at 100 mg/kg, iv administered as 0.5 hrs infusion by HPLC-MS method; type: ADME, organism-based; details: in vivo
# [29] = Cmax in rat at 300 mg/kg, iv administered as 0.5 hrs infusion by HPLC-MS method; type: ADME, organism-based; set-up: dose 300 mg/kg, route intravenous; details: in vivo
# Klebsiella pneumoniae [30] = assay: Inhibition of Klebsiella pneumoniae KP1004 KPC-2 assessed as ertapenem MIC at 4 ug/ml by broth microdilution method; summary of the method: as §2
# Klebsiella pneumoniae [31] = assay: Inhibition of Klebsiella pneumoniae KP1008 KPC-2 assessed as imipenem MIC at 4 ug/ml by broth microdilution method; summary of the method: as §2
# [32] = Half life in rat at 100 mg/kg, iv administered as 0.5 hrs infusion by HPLC-MS method; type: ADME, organism-based; details: in vivo
compound,measurement,setting,value
O=C(O)C[C@@H]1CC[C@H](NC(=O)Cc2cccs2)B(O)O1 [VABORBACTAM],MIC,[1],< 0.06 µg/mL
same,MIC,Klebsiella pneumoniae [2],0.25 µg/mL
same,MIC,[3],8 µg/mL
same,MIC,Klebsiella oxytoca [4],0.5 µg/mL
same,Cmax,[5],231 µg/mL
same,MIC,Klebsiella pneumoniae [6],≤ 0.06 µg/mL
same,MIC,[7],0.25 µg/mL
same,MIC,Klebsiella pneumoniae [8],4 µg/mL
same,MIC,Klebsiella pneumoniae [9],1 µg/mL
same,MIC,[10],< 0.06 µg/mL
same,MIC,[11],4 µg/mL
same,MIC,Klebsiella oxytoca [12],0.13 µg/mL
same,pIC50,Dipeptidyl peptidase 2,< 3.00
same,MIC,Klebsiella pneumoniae [13],0.25 µg/mL
same,MIC,Klebsiella pneumoniae [14],4 µg/mL
same,half-life,[15],15.6 min
same,MIC,Klebsiella pneumoniae [16],2 µg/mL
same,MIC,Klebsiella pneumoniae [17],≤ 0.06 µg/mL
same,MIC,Klebsiella pneumoniae [18],≤ 0.06 µg/mL
same,MIC,[19],1 µg/mL
same,MIC,Klebsiella pneumoniae [20],1 µg/mL
same,MIC,[21],0.13 µg/mL
same,pIC50,[22],< 3.00
same,MIC,Klebsiella pneumoniae [23],0.25 µg/mL
same,MIC,Klebsiella pneumoniae [24],0.25 µg/mL
same,MIC,Klebsiella oxytoca [25],< 0.06 µg/mL
same,MIC,Klebsiella pneumoniae [26],0.25 µg/mL
same,MIC,Klebsiella pneumoniae [27],≤ 0.06 µg/mL
same,MIC,Enterobacter cloacae,0.25 µg/mL
same,clearance,[28],26.7 mL/min/kg
same,Cmax,[29],735 µg/mL
same,MIC,Klebsiella pneumoniae [30],≤ 0.06 µg/mL
same,MIC,Klebsiella pneumoniae [31],≤ 0.06 µg/mL
same,half-life,[32],25.2 min
